Screening results deposited in PubChem BioAssay by Broad Institute.
A selection: hits, their analogues and other compounds. The true share with any hit is near 5.8%.
Pf Dd2 inh – P. falciparum Dd2 growth inhibitors, primary screen, SYBR Green fluorescence, single dose replicates; activity change, % at 10 µM; actives 2.3% (n = 94,000); AID 1159554, 2015; 72 h; active compounds read low; in the data active means activity change below about -80%; inconclusive means no clear call, values can overlap the other calls
T cruzi growth-1 – T. cruzi intracellular proliferation inhibitors, primary screen, cell-based, beta-gal Tulahuen parasites, NIH3T3 host, luminescence | T. cruzi beta-gal in NIH3T3, GalScreen luminescence, 90 h | inhibition, % at 8.34 µM | actives 5.9% (n = 77,000) | AID 624255, 2012;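 active means mean inhibition above about 93%, with at least 55% of replicates each passing it, limit read from the data, passing the limit was not always enough; inconclusive means only one of those two conditions holds; inactive means neither condition holds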
IDH1 R132H inh – inhibitors of IDH1 R132H reductase, primary screen, biochemical, plate reader, single point; Isocitrate dehydrogenase [NADP] cytoplasmic (Homo sapiens), O75874; diaphorase/resazurin fluorescence, 60 min; inhibition, % at 10 µM; actives 0.18% (n = 70,000); in the data active means inhibition above about 34%; inconclusive means no clear call, values can overlap the other calls; inactive means below about 11%;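 further: 0% = DMSO and 100% = no enzyme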
Target sequence (O75874 whole entry R132H): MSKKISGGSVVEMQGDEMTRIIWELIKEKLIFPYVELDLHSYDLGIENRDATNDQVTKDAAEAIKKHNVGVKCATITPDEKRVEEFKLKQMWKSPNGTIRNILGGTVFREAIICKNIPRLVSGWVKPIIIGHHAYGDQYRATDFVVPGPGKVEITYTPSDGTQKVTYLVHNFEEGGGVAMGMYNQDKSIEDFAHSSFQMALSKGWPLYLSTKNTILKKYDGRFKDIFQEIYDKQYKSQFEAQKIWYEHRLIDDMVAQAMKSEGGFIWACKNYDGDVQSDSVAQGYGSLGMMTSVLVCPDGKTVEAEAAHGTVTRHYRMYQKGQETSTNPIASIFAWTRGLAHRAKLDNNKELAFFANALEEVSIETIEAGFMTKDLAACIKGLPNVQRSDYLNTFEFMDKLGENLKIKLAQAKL
GASC1 inh – inhibitors of GASC-1 (KDM4C) histone demethylase, primary screen, biochemical, single concentration HTS. GST-KDM4C 2-372, H3K9me3 peptide, LANCE TR-FRET. actives 0.15% (n = 96,000). AID 720574, 2013. inhibition, % at 12.5 µM. Lysine-specific demethylase 4C (Homo sapiens), Q9H3R0;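 active means mean replicate inhibition above about 25%, with at least 55% of replicates also reaching it, limit read from the data, passing the limit was not always enough; inconclusive means only one of those two conditions met; inactive means neither condition met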
Target sequence (Q9H3R0 2-372 limits assumed): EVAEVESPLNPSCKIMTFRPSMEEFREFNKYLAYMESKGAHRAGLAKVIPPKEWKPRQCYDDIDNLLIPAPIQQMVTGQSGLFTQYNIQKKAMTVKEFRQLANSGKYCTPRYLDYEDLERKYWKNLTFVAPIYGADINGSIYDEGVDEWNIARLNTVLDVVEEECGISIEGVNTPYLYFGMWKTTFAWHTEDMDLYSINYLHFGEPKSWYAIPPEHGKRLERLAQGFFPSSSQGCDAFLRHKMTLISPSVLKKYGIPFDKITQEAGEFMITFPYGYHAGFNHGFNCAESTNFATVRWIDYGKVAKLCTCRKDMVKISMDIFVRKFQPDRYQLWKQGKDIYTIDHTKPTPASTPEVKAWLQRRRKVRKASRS
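System: N-terminal GST-fused human GASC-1 (KDM4C) fragment, residues 2-372 / Amount: 10 nM GST-KDM4C in enzyme reaction / Also added: H3K9me3 peptide with Fe(II)/2OG / Times: 30 min demethylation and 1 h detection at room temperature / Signal: LANCE TR-FRET / Read-out basis: Fall in 671/618 emission ratio as inhibition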
T cruzi growth-2 – T. cruzi intracellular proliferation inhibitors, confirmation, cell-based, NIH3T3 host, beta-gal parasite, luminescence, cherry-pick. shares compounds with T cruzi growth-1. T. cruzi beta-gal in NIH3T3, GalScreen luminescence, 90 h. inhibition, % at 8.35 µM. actives 72% (n = 5,600);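 active means mean replicate inhibition above about 95% and at least 55% of replicates individually reaching it, limit read from the data; inconclusive means only one of the two criteria is met; inactive means neither criterion is met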
T cruzi growth-3 – inhibitors of intracellular T. cruzi replication, confirmation, NIH3T3 host cells, beta-gal parasites, cherry-pick, set 2; shares compounds with T cruzi growth-1; T. cruzi beta-gal in NIH3T3, GalScreen luminescence, 90 h; inhibition, % at 2.09 µM; actives 21% (n = 5,600); AID 651740, 2012;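 active means mean inhibition above about 95%, with at least 55% of replicates also reaching it, limit read from the data; inconclusive means meets just one of the two conditions; inactive means meets neither condition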;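 further: plate controls were neutral control median for no effect and positive control median for full effect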
3T3 cytotox – cytotoxicity in mouse NIH/3T3 fibroblasts, confirmation, cytotoxicity control for T. cruzi proliferation inhibitor project, cell-based, cherry-pick, single point | shares compounds with T cruzi growth-1 | NIH/3T3 viability, CellTiter-Glo ATP luminescence, 90 h | cytotoxicity (signal decrease), % at 8.35 µM | actives 14% (n = 5,600) | AID 651742, 2012;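 active means mean signal decrease across replicates above about 35% based on untreated-well scatter, with enough replicates individually passing, limit read from the data; inconclusive means no rule stated though some were filed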;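 further: 0% = median of neutral control wells and 100% = median of positive control wells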
NIH3T3 tox 2 – NIH/3T3 fibroblast cytotoxicity, confirmation, cytotoxicity control, cell-based, cherry-pick, single point, set 2. shares compounds with T cruzi growth-1. NIH/3T3 viability, CellTiter-Glo ATP luminescence, 90 h. inhibition, % at 24.9 µM. actives 56% (n = 5,600). AID 651744, 2012;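 active means mean loss of cell viability signal at or above a set limit, and enough replicates individually reaching it; inconclusive means meets only the mean limit or only the replicate share; inactive means meets neither condition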;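 further: 0% = median of neutral control wells and 100% = median of positive control wells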
Active calls of the source: *; u = inconclusive; x = no result shown.

SMILES	Pf Dd2 inh	T cruzi growth-1	IDH1 R132H inh	GASC1 inh	T cruzi growth-2	T cruzi growth-3	3T3 cytotox	NIH3T3 tox 2
C[C@H]1CCCCO[C@H](CN(C)Cc2ccc(C(F)(F)F)cc2)[C@@H](C)CN([C@@H](C)CO)C(=O)c2cc(NC(=O)NC3CCCCC3)ccc2O1	4.9	64.1	1.9	0.4	x	x	x	x
Cc1noc(C)c1NC(=O)N(C)C[C@@H]1OCc2cn(nn2)CCCC(=O)N([C@H](C)CO)C[C@@H]1C	1.0	u	-1.1	-0.7	15.6	-1.6	-3.1	-11.6
COc1ccc(NC(=O)Nc2ccc3c(c2)C(=O)N([C@H](C)CO)C[C@@H](C)[C@H](CN(C)Cc2ccc(C(F)(F)F)cc2)O3)cc1	9.9	-11.2	-1.1	10.9	x	x	x	x
CC(C)(C)NC(=O)CSc1nnc(-c2ccco2)n1-c1ccccc1	x	x	-0.1	x	x	x	x	x
CC(C)CC#Cc1ccc2c(c1)O[C@@H](CN(C)CC1CCOCC1)[C@@H](C)CN([C@H](C)CO)S2(=O)=O	-53.6	118.3*	x	-2.2	108.5*	90.9	16.2	104.1*
C[C@H]1CN([C@@H](C)CO)S(=O)(=O)c2ccc(C#CC(C)(C)O)cc2O[C@@H]1CN(C)Cc1ccc(-c2ccccc2)cc1	-57.9	118.3*	x	-0.1	98.4*	112.3*	119.8*	103.7*
C[C@H](CO)N1C[C@H](C)[C@H](CN(C)Cc2ccc(C(=O)Nc3ccccc3N)cc2)Oc2ccc(NS(=O)(=O)c3cccs3)cc2C1=O	-85.0*	115.0*	x	-1.0	103.6*	89.9	14.2	48.5*
COc1ccc(OC)c(NC(=O)Cn2nc([N+](=O)[O-])cc2C)c1	x	x	0.2	x	x	x	x	x
COCC#Cc1cnc2c(c1)C(=O)N([C@H](C)CO)C[C@@H](C)[C@H](CN(C)Cc1ccc(-c3ccccc3)cc1)O2	-69.0	118.5*	-10.5	0.3	108.2*	39.4	20.2	102.4*
COc1ccc(CN(C)C[C@@H]2OCCCC[C@H](C)Oc3ccc(NC(=O)Nc4ccc(F)cc4)cc3C(=O)N([C@@H](C)CO)C[C@@H]2C)cc1	u	73.2	x	0.6	x	x	x	x
N#Cc1c(SCC(=O)Nc2c(Cl)cccc2Cl)nc2c(c1-c1cccnc1)CCC2	x	x	0.1	x	x	x	x	x
COc1ccc(NC(=O)Nc2ccc3c(c2)C(=O)N([C@H](C)CO)C[C@@H](C)[C@H](CN(C)C(=O)Nc2ccc(F)cc2)OCCCC[C@@H](C)O3)cc1	-26.8	112.4*	x	-0.8	98.1*	103.5*	-5.7	-10.3
C[C@@H]1CN([C@@H](C)CO)S(=O)(=O)c2ccc(-c3ccccc3)cc2O[C@@H]1CN(C)CC1CC1	-44.0	70.5	1.0	-1.7	x	x	x	x
C[C@H](CO)N1C[C@H](C)[C@H](CN(C)Cc2ccc(-c3ccccc3)cc2)Oc2c(NS(=O)(=O)c3cccs3)cccc2C1=O	-18.7	96.7*	0.1	-0.2	87.2	29.7	14.8	12.7
O=C(c1ccccc1)N1CC(=O)N(OCc2ccccc2)C1c1cccs1 (stereo unspecified)	x	x	2.7	x	x	x	x	x
C[C@@H]1CN([C@@H](C)CO)C(=O)c2cc(NC(=O)C3CC3)ccc2O[C@@H]1CN(C)Cc1ccc(C(=O)Nc2ccccc2N)cc1	-18.2	58.7	-0.1	-0.5	x	x	x	x
CCCC#Cc1ccc2c(c1)O[C@H](CN(C)Cc1ccncc1)[C@H](C)CN([C@H](C)CO)S2(=O)=O	-37.2	114.0*	13.9	-1.4	102.7*	75.8	36.9*	u
C[C@@H]1CN([C@@H](C)CO)C(=O)Cc2cc(NC(=O)Nc3ccccc3)ccc2O[C@@H]1CN(C)Cc1ccc2c(c1)OCO2	-16.1	82.8	0.3	4.1	x	x	x	x
CCC(=O)N1[C@@H](C#N)[C@@H](c2ccccc2-c2cccc(C)c2)[C@@H]1CO	-24.9	x	x	-1.4	x	x	x	x
CC(C)CC#Cc1ccc2c(c1)O[C@H](CN(C)C(=O)NC1CCCC1)[C@H](C)CN([C@H](C)CO)S2(=O)=O	-10.8	120.4*	-0.2	0.0	102.7*	93.2	18.2	103.7*
C[C@H]1CN([C@@H](C)CO)S(=O)(=O)c2ccc(C3=CCCCC3)cc2O[C@@H]1CN(C)C(=O)Cc1ccncc1	-79.9	107.0*	13.7	2.8	105.4*	68.4	8.0	11.1
CCC(=O)N1CC2(C1)CN(Cc1ccc(OC)cc1)[C@H](CO)c1[nH]c3cc(OC)ccc3c12	-64.4	x	x	-0.6	x	x	x	x
COc1cccc(NC(=O)N(C)C[C@H]2Oc3ncc(C#Cc4ccccc4)cc3C(=O)N([C@@H](C)CO)C[C@H]2C)c1	-37.1	u	x	x	104.5*	51.5	2.3	38.3*
C/C=C/c1ccc2c(c1)O[C@@H](CN(C)S(=O)(=O)c1ccccc1OC)[C@@H](C)CN([C@@H](C)CO)S2(=O)=O	-46.7	67.4	-1.9	-0.9	x	x	x	x
CCc1nc(SCC(=O)OC)c2c3c(sc2n1)CCCC3	x	x	0.4	x	x	x	x	x
SMILES	Pf Dd2 inh	T cruzi growth-1	IDH1 R132H inh	GASC1 inh	T cruzi growth-2	T cruzi growth-3	3T3 cytotox	NIH3T3 tox 2
O=C(NCc1ccc(F)cc1)[C@@H]1[C@@H](CO)[C@@H]2Cn3c(cccc3=O)[C@H]1N2	7.7	u	x	-2.6	-31.5	-24.9	-18.9	-13.3
Cc1[nH]c(=S)[nH]c(=O)c1Cc1ccc(C(=O)O)o1	x	x	2.7	x	x	x	x	x
COC(=O)CNc1c(F)c(F)nc(F)c1F	x	x	-0.9	x	x	x	x	x
C[C@H]1CN([C@@H](C)CO)C(=O)c2cc(C#CCc3ccccc3)cnc2O[C@@H]1CN(C)Cc1cccc(F)c1	-51.6	u	0.0	-1.6	89.5	89.0	-34.4	103.5*
C[C@H]1CN([C@@H](C)CO)C(=O)c2cc(NC(=O)Nc3ccc(F)cc3)ccc2O[C@H]1CN(C)Cc1ccc(-c2ccccc2)cc1	-4.8	98.4*	-0.3	-1.7	102.1*	103.4*	32.3	102.9*
CS(=O)(=O)N(CC(=O)Nc1ccc(Br)cc1F)c1cccc([N+](=O)[O-])c1	x	x	0.1	x	x	x	x	x
C[C@@H]1CCCCO[C@@H](CN(C)C(=O)Nc2cccc3ccccc23)[C@@H](C)CN([C@H](C)CO)C(=O)c2cc(NS(=O)(=O)c3ccc(F)cc3)ccc2O1	-34.8	-4.4	1.0	-1.3	x	x	x	x
COc1ccc(-c2ccc([C@@H]3[C@@H](CO)N4CCCCN(C(=O)c5ccc6c(c5)OCO6)C[C@@H]34)cc2)cc1	-76.3	114.9*	x	-1.0	97.8*	39.5	1.8	43.4*
